The source of these data is ChEMBL document CHEMBL2331537, “Effective inhibition of acid and neutral ceramidases by novel B-13 and LCL-464 analogues” (Bioorg Med Chem, 2013).

Test [1] concerns the target Neutral ceramidase (Homo sapiens) (UniProt Q9NR71). In words: Inhibition of human recombinant neutral ceramidase using Acyl-NBD-C12-cer as substrate at 80 uM after 2 hrs by fluorescence assay. In a few lines:
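Recombinant human enzyme at 25 ng/mL final was in 200 mM sodium acetate pH 7.0, 200 mM NaCl, 0.1% Triton X-100. Final substrate was 15 and inhibitor 80, incubated 2 h at 37 °C. Reactions were chloroform/methanol quenched and cleaved/uncleaved NBD substrate resolved by TLC with fluorescence imaging. Values are % of no-inhibitor control, mean SD, three experiments.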

Test [2] concerns MDA-MB-231. The experiment in a line: Elevation of total ceramide level in human MDA-MB-231 cells at 50 uM after 24 hrs by LC-MS/MS analysis relative to control. Format: functional. In a few lines:
(§1)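 MDA-MB-231 cells were exposed to inhibitor for 24 h at 37 °C at the concentration given in each line. Lipids were extracted by modified Bligh & Dyer with 20 pmol C17-ceramide as internal standard. Analysis was positive-mode LC–MS/MS on a C18 column, isocratic acetonitrile/2-propanol 3:2 with 1% formic acid. Values are mean SD of three independent experiments versus control.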

Test [3] concerns MDA-MB-231. In words: Elevation of total ceramide level in human MDA-MB-231 cells at 25 uM after 24 hrs by LC-MS/MS analysis relative to control. The format is functional. The gist of the method: as §1
Test [4] deals with T1, Acid ceramidase (Homo sapiens) (UniProt Q13510).
T1 sequence (whole entry): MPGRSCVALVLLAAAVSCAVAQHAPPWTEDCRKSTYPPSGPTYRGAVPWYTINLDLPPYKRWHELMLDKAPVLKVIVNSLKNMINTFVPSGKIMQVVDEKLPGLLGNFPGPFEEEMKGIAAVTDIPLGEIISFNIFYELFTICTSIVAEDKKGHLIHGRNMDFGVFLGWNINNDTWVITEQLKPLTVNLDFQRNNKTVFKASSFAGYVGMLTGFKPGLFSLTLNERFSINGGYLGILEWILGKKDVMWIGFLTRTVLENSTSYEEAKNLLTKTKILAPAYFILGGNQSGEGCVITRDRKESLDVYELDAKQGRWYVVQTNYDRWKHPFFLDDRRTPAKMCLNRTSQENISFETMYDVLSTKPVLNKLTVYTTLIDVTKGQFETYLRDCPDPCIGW
In words: Inhibition of human recombinant acid ceramidase using Acyl-NBD-C12-cer as substrate at 80 uM after 8 hrs by fluorescence assay. In a few lines:
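Recombinant human enzyme (60 total protein) was in 200 mM sodium acetate pH 4.5, 200 mM NaCl, 0.1% Triton X-100, DMSO <5% v/v. Final substrate was 15 and inhibitor 80, incubated 8 h at 37 °C. Reactions were quenched with chloroform/methanol 2:1 and NBD-fatty acid separated by TLC. Imaging used ex 430/em 550 nm; % hydrolysis versus no-inhibitor control, mean SD, three experiments.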

For test [5], the system named is MDA-MB-231. The experiment in a line: Elevation of C18-ceramide level in human MDA-MB-231 cells at 50 uM by LC-MS/MS analysis. Format: functional, cell-based. In a few lines:
as §1

The test system of test [6] is MDA-MB-231. The experiment in a line: Elevation of C16-ceramide level in human MDA-MB-231 cells at 50 uM by LC-MS/MS analysis. The format is functional, cell-based. In a few lines:
as §1

Test [7] deals with MDA-MB-231. In words: Elevation of C16-ceramide level in human MDA-MB-231 cells at 25 uM by LC-MS/MS analysis. The format is functional, cell-based. The gist of the method:
as §1

In test [8] the test system is MDA-MB-231. The experiment in a line: Elevation of C24-ceramide level in human MDA-MB-231 cells at 25 uM by LC-MS/MS analysis. Format: functional, cell-based. The gist of the method: as §1
Test [9] has as its system MDA-MB-231. In words: Elevation of C24-ceramide level in human MDA-MB-231 cells at 50 uM by LC-MS/MS analysis. Format: functional, cell-based. In a few lines:
as §1

Another test deals with HL-60. In words: Cytotoxicity against human HL60 cells assessed as growth inhibition by trypan blue dye exclusion assay.
In test [10] the test system is MDA-MB-231. In words: Elevation of C18-ceramide level in human MDA-MB-231 cells at 25 uM by LC-MS/MS analysis. Format: functional, cell-based. In a few lines: as §1
In a further test the target is Alkaline ceramidase 2 (Homo sapiens, UniProt Q5QJU3). The experiment in a line: Inhibition of alkaline ceramidase 2 in human HL-60 cells using 3H]C16-ceramide as substrate after 1 hr by liquid scintillation counting analysis. Format: cell-based.
Test [11] has as its system MDA-MB-231. In words: Induction of apoptosis in human MDA-MB-231 cells assessed as increase in cytoplasmic histone-associated DNA fragment level after 24 hrs by ELISA. Particulars: MDA-MB-231, 24 h. The format is functional, cell-based. The gist of the method:
(§2)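 Cells were seeded for 24 h, then treated 24 h in DMEM with compound or DMSO vehicle. Cytoplasmic histone-associated DNA fragments were measured photometrically by Cell Death Detection ELISA Plus, following the kit protocol. Values are % of control (mean S.D., n = 3); dose–response is read as optical density.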
For orientation: An ELISA detects its analyte on a solid surface through an enzyme-linked reagent.

The subject of test [12] is MDA-MB-231. The experiment in a line: Induction of apoptosis in human MDA-MB-231 cells assessed as increase in cytoplasmic histone-associated DNA fragment level at 25 to 50 uM after 24 hrs by ELISA relative to control. Format: functional. In a few lines:
as §2

Calls of active or inactive are those of the source. The calls are words filed in the database; no cut-off is given here.

Neutral ceramidase (Homo sapiens), sequence (Q9NR71 whole entry): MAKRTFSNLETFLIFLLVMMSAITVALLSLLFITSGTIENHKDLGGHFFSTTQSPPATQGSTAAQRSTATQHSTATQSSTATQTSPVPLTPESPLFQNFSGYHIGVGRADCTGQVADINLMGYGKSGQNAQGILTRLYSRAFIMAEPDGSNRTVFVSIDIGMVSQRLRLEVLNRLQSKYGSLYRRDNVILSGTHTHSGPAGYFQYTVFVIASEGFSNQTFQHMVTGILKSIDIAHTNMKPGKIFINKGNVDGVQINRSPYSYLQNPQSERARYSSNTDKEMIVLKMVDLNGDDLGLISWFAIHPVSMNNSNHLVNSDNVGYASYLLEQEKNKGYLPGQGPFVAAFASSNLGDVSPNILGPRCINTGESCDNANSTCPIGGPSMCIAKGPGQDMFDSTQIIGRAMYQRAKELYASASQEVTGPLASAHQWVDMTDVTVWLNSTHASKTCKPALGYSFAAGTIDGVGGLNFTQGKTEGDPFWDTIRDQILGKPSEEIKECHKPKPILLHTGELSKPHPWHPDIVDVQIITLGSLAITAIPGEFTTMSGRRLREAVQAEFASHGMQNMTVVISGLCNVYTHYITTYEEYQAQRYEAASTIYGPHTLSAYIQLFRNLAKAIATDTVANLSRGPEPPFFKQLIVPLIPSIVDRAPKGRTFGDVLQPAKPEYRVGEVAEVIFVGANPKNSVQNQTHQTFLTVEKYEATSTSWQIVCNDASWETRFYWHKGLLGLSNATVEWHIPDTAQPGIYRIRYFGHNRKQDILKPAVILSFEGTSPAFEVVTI

Consider `CCCCCCCCCCCCCC(=O)N[C@H](C(=O)O)[C@H](O)c1ccc([N+](=O)[O-])cc1`, for which the inhibition – broadly, how much of the control response was suppressed – in [1] was “inactive”. Moreover, the Activity in the test on MDA-MB-231 [2] and with MDA-MB-231 [3] was 150% throughout. In addition, the inhibition result in test [4] is “Active”.

As for `CN(C)CCCCCCCCCCCC(=O)N[C@H](CO)[C@H](O)c1ccc([N+](=O)[O-])cc1`, the inhibition in [1] stood at 30%. The Activity result with MDA-MB-231 [2] is given as “>=150%”. Moreover, the inhibition entry in test [4] is “Active”.

`CCCCCCCCCCCCCC(=O)NCC(O)c1ccccc1` (racemic): in the test on MDA-MB-231 [2], the Activity result is on record as “>=150%”.

In the case of `CCCCCCCCCCCCCC(=O)N[C@H](CO)[C@H](O)c1ccc([N+](=O)[O-])cc1`, the outcome with MDA-MB-231 [5], with MDA-MB-231 [6] and with MDA-MB-231 [9] was Active. Further, the result with MDA-MB-231 [7], in the test with MDA-MB-231 [8] and in the test with MDA-MB-231 [10] was inactive. Further, the results for the Activity in the test on MDA-MB-231 [2] and with MDA-MB-231 [3] were 350% and 150%, respectively. Also, the IC50 (as a rule, the concentration at which inhibition is half-maximal) with HL-60 amounted to 1.5 µM. Moreover, the inhibition result in [4] is “Active”.

Take `CN(C)CCCCCCCCCCCC(=O)NCC(O)c1ccncc1` (racemic): the inhibition result in test [1] and in test [4] was “inactive” throughout. In addition, in the test on MDA-MB-231 [2], the Activity entry is reported as “>=150%”.

For the molecule `CCCCCCCCCCCCCC(=O)N[C@H](C)[C@@H](O)c1ccccc1`, the figures for the inhibition in [1] and in test [4] were 8% and 60%, respectively. At Alkaline ceramidase 2, this molecule came in with an IC50 of 1 µM.

Regarding `C[C@@H](NC(=O)CCCCCCCCCCCN(C)C)[C@@H](O)c1ccccc1`, the Activity entry in the test with MDA-MB-231 [2] is recorded as “>=150%”.

With `CN(C)CCCCCCCCCCCC(=O)NCC(O)c1cccnc1` (racemic), the inhibition entry in test [1] and in [4] was “inactive” in each case. Further, the Activity in the test on MDA-MB-231 [2] is < 150%.

Turning to `CN(C)CCCCCCCCCCCC(=O)NCC(O)c1ccccc1` (racemic), the Activity result in the test on MDA-MB-231 [2] is “>=150%”.

`CCCCCCCCCCCCCC(=O)N[C@H](CO)C(=O)c1ccc([N+](=O)[O-])cc1`: the inhibition result in [1] and in test [4] was “Active” in each case.

Regarding `CCCCCCCCCCCCCC(=O)N[C@H](CO)[C@H](O)c1ccc(N)cc1`, the EC50 (as a rule, the concentration needed to bring the measured effect to its halfway point) with MDA-MB-231 [11] turned out to be 59 µM. Also, the inhibition result in [1] and in [4] was “Active” each time. Further, the Activity in the test on MDA-MB-231 [2] and in the test on MDA-MB-231 [3] was 300% throughout. The “fold change (FC)” value in the test on MDA-MB-231 [12] came out at 3.
